# Experimental data: ChEMBL document CHEMBL3865824, “New (E)-1-alkyl-1H-benzo[d]imidazol-2-yl)methylene)indolin-2-ones: Synthesis, in vitro cytotoxicity evaluation and apoptosis inducing studies” (Eur J Med Chem, 2016)
# Calls of active or inactive are those of the source. The calls are words filed in the database; no cut-off is given here.
# Columns and labels:
# [1] = Cytotoxicity against human A549 cells assessed as growth inhibition at 50 uM after 48 hrs by MTT assay relative to control; type: functional; conditions: A549, 48 h, read-out: GI
# Method in brief: (§1)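 Cells grown in DMEM or MEM with 10% FBS at 37 °C, 5% CO2. Seeded at 1×10^4 cells/well, incubated 48 h, then exposed to compound for 48 h with vehicle control. MTT (5 mg/mL stock) added for 4 h; formazan dissolved in DMSO, absorbance read at 570 nm. Preliminary screen at 50 µM. Compounds giving >50% inhibition were tested for dose-response curves; IC50 derived by linear regression of % inhibition versus concentration. Mean of three independent experiments in triplicate.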
# [2] = Cytotoxicity against human PC3 cells assessed as growth inhibition at 50 uM after 48 hrs by MTT assay relative to control; type: functional; conditions: PC-3, 48 h, read-out: GI; method in brief: as §1
# [3] = system: MDA-MB-231; experiment: Induction of apoptosis in human MDA-MB-231 cells assessed as destructive fragmentation of chromatin at 4 uM after 24 hrs by AO/EB-dual staining based fluorescent microscopic analysis; type: functional, cell-based
# Method in brief: (§2)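 MDA-MB-231 plated at 1×10^6 cells/mL and treated at 1, 2 or 4 µM, with a DMSO control. Incubation time is given as 48 h in the methods and 24 h in the figure legend. AO and EB added at 10 µg/mL each. Cells viewed within 10 min by fluorescence microscopy (excitation 488 nm, emission 550 nm) at 200×.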
# [4] = system: MDA-MB-231; experiment: Induction of apoptosis in human MDA-MB-231 cells assessed as early apoptotic cells after 24 hrs by Annexin V-FITC/propidium iodide-staining based FACS analysis; type: functional, cell-based
# [5] = Cytotoxicity against human BT549 cells assessed as growth inhibition at 50 uM after 48 hrs by MTT assay relative to control; type: functional; conditions: BT-549, 48 h, read-out: GI; method in brief: as §1
# [6] = system: MDA-MB-231; experiment: Induction of apoptosis in human MDA-MB-231 cells assessed as formation of condensed chromatin at 1 uM after 24 hrs by AO/EB-dual staining based fluorescent microscopic analysis; type: functional, cell-based; method in brief: as §2
# [7] = Cell cycle arrest in human MDA-MB-231 cells assessed as accumulation at S phase at 1 uM after 24 hrs by propidium iodide staining based FACS analysis (reference value: 24.6 %); type: functional
# Method in brief: (§3)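 MDA-MB-231 at 1×10^6 cells/well treated with 1, 2 or 4 µM for 24 h, with a DMSO control. Cells harvested by trypsin, washed with PBS and fixed in 70% ethanol for 30 min at 4 °C. Stained 15 min at room temperature in the dark with PI buffer containing Triton X and DNase-free RNase A. Analysed by flow cytometry; G0/G1, S and G2/M fractions quantified.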
# [8] = Cytotoxicity against human MDA-MB-231 cells assessed as growth inhibition at 50 uM after 48 hrs by MTT assay relative to control; type: functional; conditions: MDA-MB-231, 48 h, read-out: GI; method in brief: as §1
# [9] = system: MDA-MB-231; experiment: Antimigratory activity against human MDA-MB-231 cells assessed inhibition of cell migration towards wound area at 2 to 4 uM up to 24 hrs by phase contrast microscopic analysis; type: functional, cell-based
# Method in brief: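 MDA-MB-231 seeded at 5×10^5 cells/well and grown 24 h to a confluent monolayer. Monolayer scratched with a 200 µL pipette tip and washed twice with PBS to remove non-adherent cells. Medium with compound at 1, 2 or 4 µM added. Wound closure photographed by phase contrast microscopy at 0 and 24 h after treatment.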
# [10] = Cell cycle arrest in human MDA-MB-231 cells assessed as accumulation at G2/M phase at 1 uM after 24 hrs by propidium iodide staining based FACS analysis (reference value: 26 %); type: functional; method in brief: as §3
# [11] = Cytotoxicity against human MCF10A cells assessed as reduction in cell viability after 48 hrs by MTT assay; type: toxicity, cell-based, MCF-10A; method in brief: as §1
# [12] = system: MDA-MB-231; experiment: Induction of apoptosis in human MDA-MB-231 cells assessed as loss of mitochondrial membrane potential at 1 uM after 24 hrs by rhodamine-123 -based spectrofluorometric analysis relative to control; type: functional
# Method in brief: (§4)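 MDA-MB-231 cells were plated at 5×10^5 cells/mL in 6-well plates, left to adhere overnight, then treated 24 h at 1, 2 and 4 μM. Cells were trypsinized, washed in PBS and loaded with rhodamine-123 (10 μg/mL) in PBS for 30 min at room temperature. After two PBS washes, fluorescence was read by spectrofluorometer (ex 480/em 530 nm). Loss is expressed against control; three independent experiments in triplicate.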
# [13] = system: MDA-MB-231; experiment: Induction of apoptosis in human MDA-MB-231 cells assessed as loss of mitochondrial membrane potential at 2 uM after 24 hrs by rhodamine-123 -based spectrofluorometric analysis relative to control; type: functional; method in brief: as §4
# [14] = Cell cycle arrest in human MDA-MB-231 cells assessed as accumulation at G0/G1 phase at 4 uM after 24 hrs by propidium iodide staining based FACS analysis (reference value: 50.4 %); type: functional; method in brief: as §3
# [15] = system: MDA-MB-231; experiment: Induction of apoptosis in human MDA-MB-231 cells assessed as cell membrane blebbing at 1 uM after 24 hrs by AO/EB-dual staining based fluorescent microscopic analysis; type: functional; method in brief: as §2
# [16] = Cell cycle arrest in human MDA-MB-231 cells assessed as accumulation at S phase at 2 uM after 24 hrs by propidium iodide staining based FACS analysis (reference value: 24.6 %); type: functional; method in brief: as §3
# [17] = system: MDA-MB-231; experiment: Induction of apoptosis in human MDA-MB-231 cells assessed as cell shrinkage at 1 to 4 uM after 24 hrs by phase contrast microscopic analysis; type: functional, cell-based
# Method in brief: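 MDA-MB-231 treated at 1, 2 or 4 µM for 24 h. Morphology examined and photographed by phase contrast microscopy against untreated control cells.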
# [18] = system: MDA-MB-231; experiment: Inhibition of F-actin polymerization in human MDA-MB-231 cells assessed as disruption of stress fibres at 1 to 4 uM after 12 hrs by rhodamine-phalloidin/hoechst […]-dual staining based confocal microscopic analysis; type: cell-based
# Method in brief: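 MDA-MB-231 cells (1×10^6/well) were grown on coverslips for 24 h, then exposed 12 h to 1, 2 and 4 μM. After a PBS wash and fixation in 4% paraformaldehyde, F-actin was stained with rhodamine-phalloidin and nuclei with Hoechst […]. Slides were mounted in anti-fade reagent and imaged by confocal microscopy (20× objective).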
# [19] = system: MDA-MB-231; experiment: Induction of apoptosis in human MDA-MB-231 cells assessed as early apoptotic cells at 1 uM after 24 hrs by Annexin V-FITC/propidium iodide-staining based FACS analysis (reference value: 4.1 %); type: functional
# [20] = Cytotoxicity against HGC cells assessed as growth inhibition at 50 uM after 48 hrs by MTT assay relative to control; type: functional; conditions: Homo sapiens, read-out: GI; method in brief: as §1
# [21] = system: MDA-MB-231; experiment: Induction of superoxide production in human MDA-MB-231 cells after 48 hrs by mitoSOX red-probe based fluorescent microscopic analysis; type: functional, cell-based
# Method in brief: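 Cells were seeded at 1×10^5/well in 24-well plates and left to adhere overnight, then treated at different concentrations (methods: medium removed after 24 h; legend: 48 h treatment). After a PBS wash, cells were loaded with MitoSOX Red in HBSS for 15 min at 37 °C, washed three times with PBS and imaged by fluorescence microscopy against DMSO control.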
smiles,measurement,setting,value
CC(C)n1c(/C=C2/C(=O)Nc3ccc(Br)cc32)nc2ccccc21,inhibition of growth at 50 µM,[1],> 50%
same,inhibition of growth at 50 µM,[2],> 50%
same,Activity,[3],Active
same,Activity,[4],Dose-dependent effect
same,inhibition of growth at 50 µM,[5],> 50%
same,Activity,[6],Active
same,Activity,[7],20.8%
same,inhibition of growth at 50 µM,[8],> 50%
same,inhibition,[9],Active
same,Activity,[10],21.8%
same,IC50 at 48 h,[11],56.9 µM
same,Activity,[12],25.2%
same,Activity,[13],32.5%
same,Activity,[14],74.7%
same,Activity,[15],Active
same,Activity,[16],17.7%
same,Activity,[17],Active
same,inhibition,[18],Active
same,Activity,[19],8.6%
same,inhibition of growth at 50 µM,[20],> 50%
same,Activity,[21],Dose-dependent effect
